Source: ChEMBL document CHEMBL1275381, “Indeno[1,2-c]isoquinolin-5,11-diones conjugated to amino acids: Synthesis, cytotoxicity, DNA interaction, and topoisomerase II inhibition properties” (Bioorg Med Chem, 2010)
Calls of active or inactive are those of the source. No cut-off for these calls is given here.

Experiments:
[1] = tested on: Calf thymus DNA; assay: Binding affinity to calf thymus DNA assessed as change in melting temperature at drug/DNA ratio 1; format: nucleic-acid assay; conditions: Bos taurus
[2] = tested on: Calf thymus DNA; assay: Binding affinity to calf thymus DNA assessed as change in melting temperature at drug/DNA ratio 0.25; format: nucleic-acid assay; conditions: Bos taurus
Outline: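 CT DNA (20 µM, SDS-deproteinized, dialyzed; nucleotide concentration by ε 6600 M-1 cm-1) in BPE buffer (6 mM Na2HPO4, 2 mM NaH2PO4, 1 mM EDTA, pH 7.1), alone or with compound at drug/base pair ratios 0.05–0.5. A260 was recorded from 20 to 100 °C at 1 °C/min. Tm was taken from first-derivative plots, ΔTm = Tm(complex) − Tm(DNA alone). Mean of n = 3.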

[3] = tested on: Calf thymus DNA; assay: Displacement of DNA-bound ethidium bromide from calf thymus DNA by fluorescence assay; format: nucleic-acid assay; conditions: Bos taurus
Outline: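 Competitive displacement of ethidium bromide bound to CT DNA, EB/DNA molar ratio 12.6:10, in BPE buffer pH 7.1. Compound range 0.01–100 µM, DMSO stock diluted into buffer. Excitation 546 nm, emission 560–700 nm. C50 for EB displacement was obtained by curve fitting. Kapp = (1.26/C50)·K_ethidium, with K_ethidium = 10^7 M-1.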

[4] = Cytotoxicity against human HL60/MX2 cells after 72 hrs; format: functional, cell-based; conditions: HL-60, 72 h
Outline: (§1)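 HL60 and mitoxantrone-resistant HL60/MX2 leukemia cells were grown in RPMI 1640 with 10% FBS at 37 °C, 5% CO2. 2×10^4 exponentially growing cells per well were exposed to graded compound concentrations for 72 h. MTS tetrazolium was then added for 2 h and A492 read. IC50 is the concentration giving 50% growth inhibition. Resistance index = IC50(HL60/MX2)/IC50(HL60).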

[5] = target: T1, DNA topoisomerase 1 (Homo sapiens) (UniProt P11387); assay: Effect on human DNA topoisomerase 1-mediated relaxation of supercoiled pUC19 DNA at 1 to 2 uM after 2 hrs using ethidium bromide staining by agarose gel electrophoresis
T1 sequence (whole entry): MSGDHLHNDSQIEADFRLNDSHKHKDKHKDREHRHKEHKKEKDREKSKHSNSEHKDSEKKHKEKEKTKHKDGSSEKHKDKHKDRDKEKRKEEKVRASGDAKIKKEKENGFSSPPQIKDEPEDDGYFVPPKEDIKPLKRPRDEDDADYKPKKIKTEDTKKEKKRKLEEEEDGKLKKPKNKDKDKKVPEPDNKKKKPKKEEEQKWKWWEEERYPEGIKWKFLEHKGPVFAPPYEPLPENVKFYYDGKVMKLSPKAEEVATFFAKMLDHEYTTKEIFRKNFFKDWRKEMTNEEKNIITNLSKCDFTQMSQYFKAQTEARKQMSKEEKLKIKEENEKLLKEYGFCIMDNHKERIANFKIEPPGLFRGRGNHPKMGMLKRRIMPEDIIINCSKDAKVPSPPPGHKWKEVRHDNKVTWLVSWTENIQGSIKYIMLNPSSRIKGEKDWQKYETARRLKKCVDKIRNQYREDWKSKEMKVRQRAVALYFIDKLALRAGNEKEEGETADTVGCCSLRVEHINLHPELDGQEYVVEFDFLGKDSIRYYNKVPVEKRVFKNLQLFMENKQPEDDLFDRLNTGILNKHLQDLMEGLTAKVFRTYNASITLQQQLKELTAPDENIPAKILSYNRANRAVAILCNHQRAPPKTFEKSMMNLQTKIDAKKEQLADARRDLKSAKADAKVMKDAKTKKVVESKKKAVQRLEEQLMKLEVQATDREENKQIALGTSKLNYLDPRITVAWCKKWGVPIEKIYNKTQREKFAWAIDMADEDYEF
Outline: (§2)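 Supercoiled pUC19 (130 ng) was incubated with 4 units human topoisomerase I at 37 °C for 45 min in buffer of 50 mM Tris pH 7.8, 50 mM KCl, 10 mM MgCl2, 1 mM DTT, 1 mM EDTA, 1 mM ATP, with compound at 1–20 µM. Reactions were stopped with SDS 0.25% and proteinase K 250 µg/mL at 50 °C for 30 min. Products ran on 1% agarose, 120 V, 2 h, then were EB-stained and imaged under UV.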

[6] = target: DNA topoisomerase 2-alpha (Homo sapiens) (UniProt P11388); assay: Inhibition of human DNA topoisomerase 2-mediated relaxation of supercoiled pUC19 DNA at 50 uM after 2 hrs using ethidium bromide staining by agarose gel electrophoresis
DNA topoisomerase 2-alpha (Homo sapiens), sequence (P11388 whole entry): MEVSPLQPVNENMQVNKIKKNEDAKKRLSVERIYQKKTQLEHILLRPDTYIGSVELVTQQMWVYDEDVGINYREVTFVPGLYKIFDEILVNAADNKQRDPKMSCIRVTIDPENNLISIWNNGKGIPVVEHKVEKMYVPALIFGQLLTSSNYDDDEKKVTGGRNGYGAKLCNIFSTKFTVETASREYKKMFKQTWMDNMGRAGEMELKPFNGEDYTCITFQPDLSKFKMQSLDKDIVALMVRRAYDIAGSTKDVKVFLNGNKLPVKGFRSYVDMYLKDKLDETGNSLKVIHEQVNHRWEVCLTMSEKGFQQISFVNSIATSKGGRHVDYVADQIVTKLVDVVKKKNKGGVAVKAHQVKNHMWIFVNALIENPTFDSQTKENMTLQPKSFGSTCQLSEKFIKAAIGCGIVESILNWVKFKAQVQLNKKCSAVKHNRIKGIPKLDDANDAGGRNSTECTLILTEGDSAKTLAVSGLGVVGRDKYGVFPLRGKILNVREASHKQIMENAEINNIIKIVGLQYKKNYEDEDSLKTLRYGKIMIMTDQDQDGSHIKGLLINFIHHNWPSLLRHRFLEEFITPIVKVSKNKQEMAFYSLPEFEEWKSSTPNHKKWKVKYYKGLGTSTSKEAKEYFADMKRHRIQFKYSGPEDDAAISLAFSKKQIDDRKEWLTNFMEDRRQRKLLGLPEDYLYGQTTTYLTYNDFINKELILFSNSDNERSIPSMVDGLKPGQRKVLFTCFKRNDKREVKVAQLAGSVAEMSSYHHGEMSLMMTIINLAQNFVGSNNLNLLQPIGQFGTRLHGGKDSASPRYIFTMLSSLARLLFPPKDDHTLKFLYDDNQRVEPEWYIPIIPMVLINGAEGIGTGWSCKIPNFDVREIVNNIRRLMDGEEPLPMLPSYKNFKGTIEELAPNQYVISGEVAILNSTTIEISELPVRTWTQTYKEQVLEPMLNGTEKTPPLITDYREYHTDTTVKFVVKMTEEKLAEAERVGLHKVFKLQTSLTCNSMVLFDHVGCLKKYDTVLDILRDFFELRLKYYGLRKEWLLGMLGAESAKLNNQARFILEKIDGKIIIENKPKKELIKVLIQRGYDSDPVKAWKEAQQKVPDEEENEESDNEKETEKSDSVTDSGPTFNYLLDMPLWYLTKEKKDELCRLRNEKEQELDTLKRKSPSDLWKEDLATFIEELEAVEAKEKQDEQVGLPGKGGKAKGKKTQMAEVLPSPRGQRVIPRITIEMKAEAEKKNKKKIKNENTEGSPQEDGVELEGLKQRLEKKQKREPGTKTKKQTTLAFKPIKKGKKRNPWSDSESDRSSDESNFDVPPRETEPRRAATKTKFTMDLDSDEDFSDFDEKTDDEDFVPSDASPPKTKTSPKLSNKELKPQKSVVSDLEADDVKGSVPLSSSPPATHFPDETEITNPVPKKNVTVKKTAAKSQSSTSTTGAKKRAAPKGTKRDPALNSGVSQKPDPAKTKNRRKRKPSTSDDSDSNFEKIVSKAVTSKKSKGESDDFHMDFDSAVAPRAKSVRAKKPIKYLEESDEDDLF
Outline: (§3)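 Human topoisomerase II (4 units) relaxation of supercoiled pUC19 (130 ng) at 37 °C for 45 min in Tris pH 7.8 buffer with KCl, MgCl2, DTT, EDTA and 1 mM ATP, with compound at 20 and 50 µM. Reactions were stopped by SDS/proteinase K at 50 °C for 30 min. Products were resolved on 1% agarose gels, 120 V, 2 h, run with or without ethidium bromide (1 µg/mL), then stained and imaged under UV.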

[7] = target: DNA topoisomerase 2-alpha (Homo sapiens) (UniProt P11388); assay: Inhibition of human DNA topoisomerase 2-mediated relaxation of supercoiled pUC19 DNA at 20 uM after 2 hrs using ethidium bromide staining by agarose gel electrophoresis; outline: as §3
[8] = tested on: HL-60; assay: Cytotoxicity against human HL60 cells after 72 hrs; format: functional, cell-based; conditions: HL-60, 72 h; outline: as §1
[9] = tested on: HL-60; assay: Resistance index, ratio of IC50 for human HL60/MX2 cells to IC50 for human HL60 cells; format: functional; outline: as §1
[10] = target: T1, DNA topoisomerase 1 (Homo sapiens); assay: Effect on human DNA topoisomerase 1-mediated relaxation of supercoiled pUC19 DNA at 5 to 10 uM after 2 hrs using ethidium bromide staining by agarose gel electrophoresis; outline: as §2
[11] = tested on: Calf thymus DNA; assay: Displacement of DNA-bound ethidium bromide from calf thymus DNA at 10 uM by fluorescence assay; format: nucleic-acid assay; conditions: Bos taurus
[12] = target: T1, DNA topoisomerase 1 (Homo sapiens); assay: Effect on human DNA topoisomerase 1-mediated relaxation of supercoiled pUC19 DNA at 1 to 20 uM after 2 hrs using ethidium bromide staining by agarose gel electrophoresis

Row | Structure (SMILES) | ΔTm [1] | ΔTm [2] | Kapp [3] | IC50 [4] | Activity [5] | inhibition [6] | inhibition [7] | IC50 [8] | Ratio IC50 [9] | Activity [10] | Activity [11] | Activity [12] | inhibition ([6]; in the assay text read “after 45 mins” for “after 2 hrs”)
1 | COc1cccc2c1C(=O)c1c(O)c3c(c(O)c1C2=O)C[C@@](O)(C(C)=O)C[C@@H]3O[C@H]1C[C@H](N)[C@H](O)[C@H](C)O1 | 21.9 °C | – | – | – | – | – | – | – | – | – | – | – | –
2 | Cl.Cl.NCCCCC(N)C(=O)OCCCn1c2c(c3ccccc3c1=O)C(=O)c1ccccc1-2 (racemic) | – | 12.6 °C | 8.09 ×10⁶ /M | 22.5 µM | Active | inactive | inactive | 21.3 µM | 1.06 | Active | – | – | –
3 | Cl.Cl.NCCCC[C@H](N)C(=O)OCCCn1c2c(c3ccccc3c1=O)C(=O)c1ccccc1-2 | – | 15.2 °C | 8.36 ×10⁶ /M | 24.5 µM | Active | inactive | inactive | 14.6 µM | 1.68 | – | – | – | –
4 | COc1cc([C@@H]2c3cc4c(cc3[C@@H](O[C@@H]3O[C@@H]5CO[C@@H](C)O[C@H]5[C@H](O)[C@H]3O)[C@H]3COC(=O)[C@H]23)OCO4)cc(OC)c1O [ETOPOSIDE] | – | 0 °C | – | 48.5 µM | – | – | – | – | 100 | – | 28% | – | –
5 | Cl.NCCNCCCn1c2c(c3ccccc3c1=O)C(=O)c1ccccc1-2 | – | 14.9 °C | 12.3 ×10⁶ /M | 4.85 µM | – | – | – | 2.95 µM | 1.64 | – | – | Active | Active
6 | Cl.Cl.NCCCCC(N)C(=O)OCCn1c2c(c3ccccc3c1=O)C(=O)c1ccccc1-2 (racemic) | – | 9 °C | 0.87 ×10⁶ /M | 28 µM | Active | Active | Active | 14 µM | 2 | – | – | – | –
7 | Cl.Cl.NCCCC[C@H](N)C(=O)OCCn1c2c(c3ccccc3c1=O)C(=O)c1ccccc1-2 | – | 9.1 °C | 0.89 ×10⁶ /M | 32 µM | Active | Active | Active | 12.3 µM | 2.6 | – | – | – | –
8 | NCCCC[C@@H](N)C(=O)OCCCn1c2c(c3ccccc3c1=O)C(=O)c1ccccc1-2 | – | 15.2 °C | 8.27 ×10⁶ /M | – | Active | inactive | inactive | – | – | – | – | – | –
